Measured values from ChEMBL document CHEMBL3870363, “Systematic Study of Effects of Structural Modifications on the Aqueous Solubility of Drug-like Molecules” (ACS Med Chem Lett, 2017).
In brackets after ≈: the same amount, converted by molar mass.

What was measured:
[1] = Aqueous solubility of the compound in Britton-Robinson buffer at pH 6.5 measured after 2 days by saturation shake flask based UV-vis spectroscopy; type: physicochemical
How it was run: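 Shake-flask method: saturated solutions formed by stirring 2 days in Britton–Robinson buffer (pH 6.5), then filtered through a 0.2 μm pore syringe filter and quantified by UV–vis. Piroxicam served as a repeated control.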

[2] = molecular target: T1, Macrophage migration inhibitory factor (Homo sapiens, UniProt P14174); test: Inhibition of recombinant human MIF tautomerase activity expressed in Escherichia coli assessed as borate-enol complex formation using 4-hydroxyphenyl pyruvic acid as substrate preincubated for 20 mins followed by substrate addition measured for 175 sec by spectrophotometric analysis
T1 sequence (P14174 whole entry): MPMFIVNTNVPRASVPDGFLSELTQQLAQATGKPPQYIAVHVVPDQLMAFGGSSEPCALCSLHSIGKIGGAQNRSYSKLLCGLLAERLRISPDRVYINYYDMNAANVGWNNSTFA

[3] = Equilibrium solubility of the compound in Britton-Robinson buffer stirred for 6 hrs followed by sedimentation for 18 hrs by saturation shake flask based UV-vis spectroscopy; type: physicochemical

| solubility thermodynamic at 48 h [1] [µg/mL] | Ki [2] [nM] | solubility thermodynamic at 6 h [3] [µg/mL] | SMILES |
| --- | --- | --- | --- |
| 3.6 to 4 (≈ 9.93 to 11 µM) |  |  | COCCOc1ccc2nc(-c3cn(-c4ccc(O)cc4)nn3)ccc2c1 |
| 867 (≈ 2040 µM) | 37 |  | O=C(O)COCCOc1ccc2nc(-c3cn(-c4ccc(O)c(F)c4)nn3)ccc2c1 |
| 3.7 |  |  | NCCOc1ccc2nc(-c3cn(-c4ccc(O)cc4)nn3)ccc2c1.O=C(O)C(F)(F)F |
| 37 (≈ 97.3 µM) |  |  | O=C(O)COc1ccc2nc(-c3cn(-c4ccc(O)c(F)c4)nn3)ccc2c1 |
| 2.4 (≈ 5.9 µM) | 147 |  | COCCOCCOc1ccc2nc(-c3cn(-c4ccc(O)cc4)nn3)ccc2c1 |
| 13.9 |  |  | NCCOCCOc1ccc2nc(-c3cn(-c4ccc(O)cc4)nn3)ccc2c1.O=C(O)C(F)(F)F |
| 47.2 (≈ 107 µM) |  |  | O=C(O)c1cccc(Oc2cccc3nc(-c4cn(-c5ccc(O)c(F)c5)nn4)ccc23)c1 |
| 6.1 (≈ 12.9 µM) | 24 |  | COCCOc1cccc(Oc2cccc3nc(-c4cn(-c5ccc(O)c(F)c5)nn4)ccc23)c1 |
| 365 (≈ 1010 µM) |  |  | O=C(O)COc1ccc2nc(-c3cn(-c4ccc(O)cc4)nn3)ccc2c1 |
| 2.6 (≈ 7.46 µM) |  |  | OCCOc1ccc2nc(-c3cn(-c4ccc(O)cc4)nn3)ccc2c1 |
| 19.2 (≈ 47 µM) |  |  | O=C(O)CCCOc1ccc2nc(-c3cn(-c4ccc(O)c(F)c4)nn3)ccc2c1 |
| 3.4 (≈ 8.45 µM) | 270 |  | Oc1ccc(-n2cc(-c3ccc4cc(OCC5CCCCO5)ccc4n3)nn2)cc1 (stereo not drawn) |
| 1050 (≈ 3020 µM) | 1370 |  | O=C(O)COc1ccc2nc(-c3cn(-c4ccccc4)nn3)ccc2c1 |
| 2.2 (≈ 7.63 µM) |  |  | Oc1ccc(-n2cc(-c3ccc4ccccc4n3)nn2)cc1 |
| 27.2 (≈ 56.7 µM) |  |  | Oc1ccc(-n2cc(-c3ccc4cc(OCCOCCN5CCOCC5)ccc4n3)nn2)cc1F |
| 9.1 |  |  | NCCOCCOc1ccc2nc(-c3cn(-c4ccc(O)c(F)c4)nn3)ccc2c1.O=C(O)C(F)(F)F |
| 6.5 (≈ 19.6 µM) |  | 6.36 (≈ 19.2 µM) | CN1C(C(=O)Nc2ccccn2)=C(O)c2ccccc2S1(=O)=O [PIROXICAM] |
